{"data": "Published values from different studies", "note": "Protocols differ between the studies behind these lines. pEC50: −log10 of the molar value."}
{"SMILES": "CN(C)c1cc(NC(=O)CCc2ccccc2)c(O)c2c1C[C@H]1C[C@H]3[C@H](N(C)C)C(O)=C(C(N)=O)C(=O)[C@@]3(O)C(O)=C1C2=O", "target or system": "Mycobacterium tuberculosis", "assay": "microbial growth, broth dilution", "system": "H37RV", "conditions": "7 days, pH 7.4", "measurement": "MIC", "value": "12.5 µg/mL"}
{"SMILES": "O=C(Nc1ccc(Oc2nnc(-c3ccc(Cl)cc3)c3ccccc23)cc1)c1ccccc1", "target or system": "HepG2", "assay": "cell growth or viability, MTT", "conditions": "0.625 µM", "measurement": "cell death", "value": "87.9%"}
{"SMILES": "CN(C)c1ccc(O)c2c1C[C@H]1C[C@H]3[C@H](N(C)C)C(O)=C(C(N)=O)C(=O)[C@@]3(O)C(O)=C1C2=O", "target or system": "Mycobacterium tuberculosis", "assay": "microbial growth, broth dilution", "system": "H37RV", "conditions": "7 days, pH 7.4", "measurement": "MIC", "value": "0.2 µg/mL"}
{"SMILES": "CC(=NNC(=O)c1ccc(N)cc1)c1ccc(Nc2nnc(-c3ccc(Cl)cc3)c3ccccc23)cc1", "target or system": "HepG2", "assay": "cell growth or viability, MTT", "conditions": "0.312 µM, 24 h", "measurement": "viability", "value": "98.2%"}
{"SMILES": "Nc1ncnc2c1c(/C=C/C(=O)N1CCC(c3ccccc3)CC1)nn2CC1CCCC1", "target or system": "OE33", "assay": "cell growth or viability, resazurin", "conditions": "5 days", "measurement": "pEC50", "value": "< 4.52"}
{"SMILES": "CN(C)c1cc(NC(=O)Cc2ccccc2)c(O)c2c1C[C@H]1C[C@H]3[C@H](N(C)C)C(O)=C(C(N)=O)C(=O)[C@@]3(O)C(O)=C1C2=O", "target or system": "Mycobacterium tuberculosis", "assay": "microbial growth, broth dilution", "system": "H37RV", "conditions": "7 days, pH 7.4", "measurement": "MIC", "value": "3.1 µg/mL"}
{"SMILES": "O=C(C=Cc1ccccc1)Nc1ccc(Oc2nnc(-c3ccc(Cl)cc3)c3ccccc23)cc1", "target or system": "HepG2", "assay": "cell growth or viability, MTT", "conditions": "10 µM", "measurement": "cell death", "value": "97.4%"}
{"SMILES": "CNc1ncc2c(/C=C/C(=O)N3CCC(CCO)CC3)nn(CC3CCCC3)c2n1", "target or system": "OE33", "assay": "cell growth or viability, resazurin", "conditions": "5 days", "measurement": "pEC50", "value": "< 4.52"}
{"SMILES": "C=CC(=O)NC1CCN(c2ncc3ncnc(Nc4ccc(Oc5ccc6c(c5)ncn6C)c(C)c4)c3n2)CC1", "target or system": "SH-10-TC", "assay": "cell growth or viability", "measurement": "pEC50", "value": 7.13}
